Results as given in paper PMC7941214 (Journal of medicinal chemistry, 2019).
Values joined by “and” are separate entries in the source; they are usually repeats but may differ in a detail not shown here. Identical values can stand only once. Like-named read-outs stand apart in the source and are kept apart here.

Legend:
E. coli ATCC 25922 = assay: Broth microdilution MIC/MBC, E. coli; assay type: cell-based, Escherichia coli; settings: for MIC E. coli ATCC 25922: value before the parentheses, two values = two repeats; for MBC E. coli ATCC 25922: value in parentheses
Method in brief: (§1)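 CLSI broth microdilution in cation-adjusted Mueller–Hinton broth. Log-phase cultures were diluted to 7.5 × 10^5 CFU/mL, then mixed 1:1 with 2-fold serial dilutions of gold complexes from DMSO or water stocks, in triplicate, and held 37 °C, 18 h, static. MIC: lowest concentration giving >90% inhibition by OD600 against medium-only and bacteria-only wells. […] E. coli ATCC 25922 quality control was checked each run with ciprofloxacin and […].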

P. aeruginosa NCTC 13437 = assay: Broth microdilution MIC/MBC, P. aeruginosa; assay type: cell-based, Pseudomonas aeruginosa; settings: for MIC P. aeruginosa NCTC 13437: value before the parentheses, two values = two repeats; for MBC P. aeruginosa NCTC 13437: value in parentheses
Method in brief: as §1

A. baumannii NCTC 13420 = assay: Broth microdilution MIC/MBC, A. baumannii; assay type: cell-based, Acinetobacter baumannii; settings: for MIC A. baumannii NCTC 13420: value before the parentheses, two values = two repeats; for MBC A. baumannii NCTC 13420: value in parentheses
Gram-negative strains = assay: Broth microdilution, Gram-negative strains taken together; assay type: cell-based
[1] = system: K. pneumoniae ATCC 700603; assay: Broth microdilution MIC/MBC, K. pneumoniae; assay type: cell-based, Klebsiella pneumoniae; settings: for MIC K. pneumoniae ATCC 700603: value before the parentheses, two values = two repeats; for MBC K. pneumoniae ATCC 700603: value in parentheses; for fold enhancement of activity over auranofin, K. pneumoniae: vs auranofin
Method in brief: as §1

S. aureus JE2 (USA300) = assay: Broth microdilution MIC/MBC, S. aureus; assay type: cell-based, Staphylococcus aureus; settings: for MBC S. aureus JE2 (USA300): value in parentheses; for MIC S. aureus JE2 (USA300): value before the parentheses, two values = two repeats
Method in brief: as §1

E. cloacae NCTC 13405 = assay: Broth microdilution MIC/MBC, E. cloacae; assay type: cell-based, Enterobacter cloacae; settings: for MIC E. cloacae NCTC 13405: value before the parentheses, two values = two repeats; for MBC E. cloacae NCTC 13405: value in parentheses; for fold enhancement of activity over auranofin, E. cloacae: vs auranofin
Method in brief: as §1

E. faecium ATCC 700221 = assay: Broth microdilution MIC/MBC, E. faecium; assay type: cell-based, Enterococcus faecium; settings: for MIC E. faecium ATCC 700221: value before the parentheses, two values = two repeats; for MBC E. faecium ATCC 700221: value in parentheses
Method in brief: as §1

Log P determination = settings: n-octanol/water, Au by FAAS
rat = settings: cited from earlier work
A549 cells = assay: Cytotoxicity assay; assay type: cell-based, human; settings: for IC50: read-out: IC50 against A549 cells, means ± SEM from two independent experiments

## CC[P+](CC)(CC)[Au-][S]c1ccc([N+](=O)[O-])cc1 [Compound 19, (4-Nitrobenzenethiolato)(triethylphosphine) Gold(I)]
E. coli ATCC 25922
  MIC E. coli ATCC 25922: >546 µM
P. aeruginosa NCTC 13437
  MIC P. aeruginosa NCTC 13437: >546 µM
A. baumannii NCTC 13420
  MIC A. baumannii NCTC 13420: >546 µM
Gram-negative strains
  activity toward Gram-negative strains (in words): completely inactive
[1]
  MIC K. pneumoniae ATCC 700603: >546 µM
S. aureus JE2 (USA300)
  MIC S. aureus: in the nanomolar range
  MBC S. aureus JE2 (USA300): 0.02 µM
S. aureus JE2 (USA300); vs auranofin
  fold enhancement of activity over auranofin, S. aureus: up to 10
E. cloacae NCTC 13405
  MIC E. cloacae NCTC 13405: >546 µM
E. faecium ATCC 700221
  MIC E. faecium ATCC 700221: 0.06 µM and 0.1 µM
  MBC E. faecium ATCC 700221: 0.5 µM
Log P determination
  log P: >3.28

## CCP(CC)CC.[Au+].[Cl-] [Compound 25, (Triethylphosphine)gold Chloride]
E. coli ATCC 25922
  MIC E. coli ATCC 25922: 23 µM
  MBC E. coli ATCC 25922: 23 µM
P. aeruginosa NCTC 13437
  MIC P. aeruginosa NCTC 13437: 92 µM
  MBC P. aeruginosa NCTC 13437: 183 µM
A. baumannii NCTC 13420
  MBC A. baumannii NCTC 13420: 23 µM
[1]
  MIC K. pneumoniae ATCC 700603: 46 µM
  MBC K. pneumoniae ATCC 700603: 46 µM
rat
  rat acute oral LD50: 79.0 mg/kg
S. aureus JE2 (USA300)
  MBC S. aureus JE2 (USA300): 0.2 µM
E. cloacae NCTC 13405
  MIC E. cloacae NCTC 13405: 23 µM
  MBC E. cloacae NCTC 13405: 23 µM
E. faecium ATCC 700221
  MBC E. faecium ATCC 700221: 0.7 µM
Log P determination
  log P: 1.74

## CC[P+](CC)(CC)[Au-][S]CCO [Compound 21, (2-Mercaptoethanolato)(triethylphosphine) Gold(I)]
A549 cells; A549 cells, vs auranofin
  cytotoxicity relative to auranofin (times less toxic): 1.6
E. coli ATCC 25922
  MIC E. coli ATCC 25922: 10 µM
  MBC E. coli ATCC 25922: 10 µM
P. aeruginosa NCTC 13437
  MIC P. aeruginosa NCTC 13437: 41 µM
  MBC P. aeruginosa NCTC 13437: 41 µM
P. aeruginosa NCTC 13437; vs auranofin
  fold enhancement of activity over auranofin, P. aeruginosa: 9
A. baumannii NCTC 13420
  MIC A. baumannii NCTC 13420: 10 µM
  MBC A. baumannii NCTC 13420: 82 µM
Gram-negative strains; vs auranofin
  fold enhancement of activity over auranofin, Gram-negative strains: 5–19
[1]
  MIC K. pneumoniae ATCC 700603: 20 µM
  MBC K. pneumoniae ATCC 700603: 20 µM
  fold enhancement of activity over auranofin, K. pneumoniae: 19
S. aureus JE2 (USA300)
  MIC S. aureus JE2 (USA300): 0.03 µM
  MBC S. aureus JE2 (USA300): 0.03 µM
E. cloacae NCTC 13405
  MIC E. cloacae NCTC 13405: 5 µM and 10 µM
  MBC E. cloacae NCTC 13405: 82 µM
  fold enhancement of activity over auranofin, E. cloacae: 19
E. faecium ATCC 700221
  MIC E. faecium ATCC 700221: 0.2 µM and 0.3 µM
  MBC E. faecium ATCC 700221: 0.6 µM
Log P determination
  log P: 1.19

## CC(=O)OCC1O[C@@H]([S][Au-][P+](C)(C)C)C(OC(C)=O)[C@@H](OC(C)=O)[C@@H]1OC(C)=O (stereo partly drawn) [Compound 31, (2,3,4,6-Tetra-O-acetyl-1-thio-β-D-glucopyranosato)-(trimethylphosphine) Gold(I)]
A549 cells
  IC50: 20.6 ± 3.6 µM
E. coli ATCC 25922
  MIC E. coli ATCC 25922: 6 µM
  MBC E. coli ATCC 25922: 6 µM
P. aeruginosa NCTC 13437
  MIC P. aeruginosa NCTC 13437: 101 µM
  MBC P. aeruginosa NCTC 13437: 101 µM
A. baumannii NCTC 13420
  MBC A. baumannii NCTC 13420: 101 µM
[1]
  MIC K. pneumoniae ATCC 700603: 13 µM
  MBC K. pneumoniae ATCC 700603: 13 µM
  fold enhancement of activity over auranofin, K. pneumoniae: 30
S. aureus JE2 (USA300)
  MIC S. aureus JE2 (USA300): 0.1 µM
  MBC S. aureus JE2 (USA300): 0.2 µM
E. cloacae NCTC 13405
  MIC E. cloacae NCTC 13405: 3.1 µM and 3 µM
  MBC E. cloacae NCTC 13405: 3.1 µM and 3 µM
  fold enhancement of activity over auranofin, E. cloacae: 60 and 61
E. faecium ATCC 700221
  MIC E. faecium ATCC 700221: 0.2 µM and 0.4 µM
  MBC E. faecium ATCC 700221: 0.8 µM
Log P determination
  log P: 0.35

## C[PH](C)(C)[Au][S]CCO [Compound 40, (2-Mercaptoethanolato)(trimethylphosphine) Gold(I)]
A549 cells
  IC50: 35.1 ± 8.9 µM
E. coli ATCC 25922
  MBC E. coli ATCC 25922: 11 µM
P. aeruginosa NCTC 13437
  MBC P. aeruginosa NCTC 13437: 91 µM
A. baumannii NCTC 13420
  MIC A. baumannii NCTC 13420: 5.7 µM and 6 µM and 3 µM
  MBC A. baumannii NCTC 13420: 23 µM
[1]
  MIC K. pneumoniae: 11 μ/mL
  MIC K. pneumoniae ATCC 700603: 11 µM
  MBC K. pneumoniae ATCC 700603: 23 µM
  fold enhancement of activity over auranofin, K. pneumoniae: 34
S. aureus JE2 (USA300)
  MIC S. aureus JE2 (USA300): 0.3 µM
  MBC S. aureus JE2 (USA300): 0.7 µM
E. cloacae NCTC 13405
  MIC E. cloacae NCTC 13405: 2.9 µM and 3 µM
  MBC E. cloacae NCTC 13405: 3 µM
  fold enhancement of activity over auranofin, E. cloacae: 65
E. faecium ATCC 700221
  MIC E. faecium ATCC 700221: 0.3 µM
  MBC E. faecium ATCC 700221: 0.3 µM
Log P determination
  log P: −0.15

## CC[PH](CC)(CC)[Au][S][C@@H]1O[C@H](COC(C)=O)[C@@H](OC(C)=O)[C@H](OC(C)=O)[C@H]1OC(C)=O [Compound 1, (2,3,4,6-Tetra-O-acetyl-1-thio-β-D-glucopyranosato)-(triethylphosphine) Gold(I), reference compound]
A549 cells
  IC50: 11.3 ± 1.9 µM
E. coli ATCC 25922; MIC/MBC
  MBC E. coli: 16 µg/mL
  MIC E. coli: 16 µg/mL
E. coli ATCC 25922
  MIC E. coli ATCC 25922: 24 µM
  MBC E. coli ATCC 25922: 24 µM
P. aeruginosa NCTC 13437
  MIC P. aeruginosa NCTC 13437: 377 µM
  MBC P. aeruginosa NCTC 13437: 377 µM
A. baumannii NCTC 13420; MIC/MBC
  MBC A. baumannii: 32 µg/mL
  MIC A. baumannii: 32 µg/mL
A. baumannii NCTC 13420
  MIC A. baumannii NCTC 13420: 47 µM
  MBC A. baumannii NCTC 13420: 47 µM
A. baumannii NCTC 13420; listed as Auranofin
  MIC A. baumannii NCTC 13420: 47 µM
  MBC A. baumannii NCTC 13420: 47 µM
[1]
  MIC K. pneumoniae ATCC 700603: 377 µM
  MBC K. pneumoniae ATCC 700603: 377 µM
[1]; listed as Auranofin
  MIC K. pneumoniae ATCC 700603: 377 µM
  MBC K. pneumoniae ATCC 700603: 377 µM
rat
  rat acute oral LD50: 265 mg/kg
S. aureus JE2 (USA300); Table S1
  MBC S. aureus: 0.06 µg/mL
  MIC S. aureus: 0.03 µg/mL
S. aureus JE2 (USA300)
  MIC S. aureus JE2 (USA300): 0.04 µM
  MBC S. aureus JE2 (USA300): 0.09 µM
E. cloacae NCTC 13405
  MIC E. cloacae NCTC 13405: 189 µM
  MBC E. cloacae NCTC 13405: 189 µM
E. faecium ATCC 700221; Table S1
  MBC E. faecium: 0.25 µg/mL
  MIC E. faecium: 0.12 µg/mL
E. faecium ATCC 700221
  MBC E. faecium ATCC 700221: 0.4 µM
Log P determination
  log P: 0.56

## CC[PH](CC)(CC)[Au][S]c1ccc(C(F)(F)F)cc1 [Compound 20, (4-(Trifluoromethyl)benzenethiolato)(triethylphosphine) Gold(I)]
E. coli ATCC 25922
  MIC E. coli ATCC 25922: >520 µM
P. aeruginosa NCTC 13437
  MIC P. aeruginosa NCTC 13437: >520 µM
A. baumannii NCTC 13420
  MIC A. baumannii NCTC 13420: 520 µM
  MBC A. baumannii NCTC 13420: > 520 µM
Gram-negative strains
  activity toward Gram-negative strains (in words): completely inactive
[1]
  MIC K. pneumoniae ATCC 700603: >520 µM
S. aureus JE2 (USA300)
  MBC S. aureus JE2 (USA300): 0.2 µM
E. cloacae NCTC 13405
  MIC E. cloacae NCTC 13405: >520 µM
E. faecium ATCC 700221
  MIC E. faecium ATCC 700221: 0.02 µM
  MBC E. faecium ATCC 700221: 0.2 µM
Log P determination
  log P: >3.18

## CCCC[P+](CCCC)(CCCC)[Au-][S][C@@H]1OC(COC(C)=O)[C@@H](OC(C)=O)[C@H](OC(C)=O)C1OC(C)=O (stereo partly drawn) [Compound 32, (2,3,4,6-Tetra-O-acetyl-1-thio-β-D-glucopyranosato)(tri-n-butylphosphine) Gold(I)]
E. coli ATCC 25922
  MIC E. coli ATCC 25922: >336 µM
P. aeruginosa NCTC 13437
  MIC P. aeruginosa NCTC 13437: >336 µM
A. baumannii NCTC 13420
  MIC A. baumannii NCTC 13420: 84 µM
  MBC A. baumannii NCTC 13420: > 336 µM
Gram-negative strains
  activity toward Gram-negative strains (in words): completely diminished the activity
[1]
  MIC K. pneumoniae ATCC 700603: >336 µM
S. aureus JE2 (USA300)
  MIC S. aureus JE2 (USA300): 3 µM
  MBC S. aureus JE2 (USA300): 3 µM
E. cloacae NCTC 13405
  MIC E. cloacae NCTC 13405: >336 µM
E. faecium ATCC 700221
  MIC E. faecium ATCC 700221: 3 µM and 5 µM
  MBC E. faecium ATCC 700221: 3 µM
Log P determination
  log P: >4.32
